Hits are enriched below; roughly 3.9% of the tested compounds scored in any of these assays.
TAAR1 agonist – agonists of human TAAR1 | AID 624467 | hit rate 0.99% among 360,000 | CHO RD-HGA16 TAAR1, Fluo-8 calcium fluorescence; vehicle wells 0%, saturating PEA agonist 100% | activation, % at 3 µM;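 active = activation above the mean activation of all test compounds in the run plus 3 SD, cut at about 38% in these data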
Target sequence (Q96RJ0 whole entry, looked up): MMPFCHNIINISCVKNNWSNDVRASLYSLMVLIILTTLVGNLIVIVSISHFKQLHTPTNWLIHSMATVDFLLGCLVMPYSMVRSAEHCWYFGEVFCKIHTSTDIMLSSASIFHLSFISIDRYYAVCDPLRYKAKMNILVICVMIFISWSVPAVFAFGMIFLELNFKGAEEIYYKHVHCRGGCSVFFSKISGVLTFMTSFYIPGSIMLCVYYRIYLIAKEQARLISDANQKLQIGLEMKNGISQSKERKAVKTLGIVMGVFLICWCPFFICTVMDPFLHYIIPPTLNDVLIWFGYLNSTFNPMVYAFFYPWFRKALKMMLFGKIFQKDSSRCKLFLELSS
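test system = CHO RD-HGA16 cells carrying human TAAR1 plus Gα16 | schedule = 17-24 h seeding, 75 min 37 °C dye, 30 min RT | compound dosing = 3 µM single concentration | control set = DMSO and PEA EC100 | replicates = n 1 | signal = Fluo-8 fluorescence, 5 s baseline then 140 s kinetic read | measure = percent activation vs PEA EC100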
CRFR2-BP ag – agonists of human CRF-binding protein/CRF-R2 receptor complex; HEK293 CRF-R2/CRF-BP, calcium dye fluorescence (FLIPR); percent of saturating CRF peptide response; activation, % at 13.2 µM; hit rate 0.46% among 350,000;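 active = activation of at least 50%, plus an integration ratio under a set limit after plate pattern correction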
TAAR1 antagonist – human TAAR1 antagonism. CHO RD-HGA16 TAAR1, Fluo-8 calcium fluorescence, antagonist. Q96RJ0. inhibition, % at 3 µM. hit rate 1.5% among 360,000;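 active = inhibition above a per-plate cutoff, the mean inhibition of test compounds on that plate plus 3 SD, cut at about 49% in these data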
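Assay system: RD-HGA16 CHO cells with stable hTAAR1 and Gα16 / Reagent: EC80 β-phenethylamine stimulus / Doses: 3 µM, single point / Timing: dye loading 75 min at 37 °C, then 30 min room temperature / Measured by: Fluo-8 intracellular calcium dye fluorescence, real-time kinetic reads / Controls: vehicle wells and EC80 agonist wells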
TMEM16A inh – inhibitors of mouse TMEM16A calcium-activated chloride channel | HEK293 TMEM16A/YFP iodide influx fluorescence, ionomycin | normalized B-score (activity score, 25-100; higher = stronger inhibition) at 10 µM | hit rate 1.2% among 310,000 | AID 588511;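 active = ratio plate-corrected score three or more library SD toward inhibition, starting fluorescence score within five deviations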;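 also: score derived from kinetic fluorescence span divided by baseline fluorescence per well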
CRFR2-BP antag – blocks CRF-induced signaling of the CRF-BP/CRF-R2 complex; HEK293 CRF-R2/CRF-BP, CRF-induced calcium fluorescence; hit rate 0.59% among 350,000; AID 588475; inhibition, % at 11.8 µM;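 active = inhibition of the ligand-induced calcium signal above about 50% at the single tested concentration, limit read from the data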
ANO1 activ – activates or potentiates the mouse TMEM16A chloride channel; HEK293 TMEM16A/YFP-H148Q/I152L, iodide quench fluorescence; stronger effect = lower value; hit rate 0.3% among 340,000; Q8BHY3; B-score at 10 µM;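 active = fluorescence-ratio B-score plate-corrected deviation score at least 3 library SD below zero, with starting fluorescence score within 5 deviations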;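 also: channel opened by trigger with iodide after compound preincubation; score built on the fluorescence ratio of max minus min over baseline; more negative score means more quench and so TMEM16A activation or potentiation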
nonsel antag count – nonselective antagonism, TAAR1 counter-screen; shares compounds with TAAR1 antagonist; hit rate 77% among 2,400; inhibition, % at 3 µM; counterscreen cell line, calcium fluorescence, antagonist mode; in the data active = inhibition above about 22%;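 also: CHO-Ga16 host cells stimulated with ATP at an EC80 level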
TAAR1 ant conf – human TAAR1 antagonism, confirmed; shares compounds with TAAR1 antagonist; TAAR1-expressing cells, fluorescence antagonist read-out; inhibition, % at 3 µM; hit rate 40% among 2,400; AID 651785; in the data active = inhibition above about 49%;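 also: CHO-Ga16 host cells challenged with agonist PEA near its EC80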
Ga16 nonsel ag – nonselective Ga16 agonist in TAAR1 antagonist counter-screen | activation, % at 3 µM | Ga16-expressing cells, calcium fluorescence, agonist counterscreen | hit rate 18% among 2,400 | shares compounds with TAAR1 antagonist | AID 651953; in the data active = activation above about 12%
TAAR1 ag count – activates human TAAR1 in antagonist counter-screen | shares compounds with TAAR1 antagonist | hTAAR1 cell line, fluorescence activation, agonist mode | activation, % at 3 µM | hit rate 2% among 2,400; in the data active = activation above about 37%;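 also: CHO cells stably expressing TAAR1 with calcium dye readout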
Of the large screens only hits and unclear results are named; the others gave an inactive call (follow-up assays come after a bar, where shown).

Cc1ccc(-c2csc(N3CCC[C@@H]3C(=O)NCCn3c(-c4ccncc4)nc4ccccc43)n2)cc1	TAAR1 antagonist 62.4 | nonsel antag count 26.1 | TAAR1 ant conf 49.5 | Ga16 nonsel ag inactive | TAAR1 ag count inactive
N#CC(c1nc2ccccc2nc1N1CCOCC1)S(=O)(=O)c1ccccc1 (stereo unspecified)	none
Cc1ccc(CN2CCN(c3cccc4[nH]ccc34)CC2)cc1	none
Cc1oc2cc(O)cc(C)c2c(=O)c1-c1cnn(-c2ccccc2)c1	TAAR1 antagonist 58 | nonsel antag count 33 | TAAR1 ant conf inactive | Ga16 nonsel ag inactive | TAAR1 ag count inactive
CCC(C)Sc1ccc(-c2nc3ccc(C)cn3c2NCc2ccccc2)cc1 (stereo unspecified)	TAAR1 antagonist 72 (no result: TMEM16A inh) | nonsel antag count 39 | TAAR1 ant conf 57 | Ga16 nonsel ag inactive | TAAR1 ag count inactive
CC(=O)c1cccc(NC(=O)c2cccc3c(-c4cccnc4)coc23)c1	TAAR1 antagonist 75.2 (no result: CRFR2-BP ag, TMEM16A inh, CRFR2-BP antag, ANO1 activ) | nonsel antag count 30.6 | TAAR1 ant conf 52.0 | Ga16 nonsel ag inactive | TAAR1 ag count inactive
O=C(Nc1ccc(Cl)cc1)OCc1cn(-c2ccc(Cl)cc2)nn1	none
CCc1ccc(C(O)c2ncc(-c3ccccc3F)[nH]2)cc1 (stereo unspecified)	none (no result: CRFR2-BP ag, TMEM16A inh, CRFR2-BP antag, ANO1 activ)
COc1cc(OC)c(OC)cc1CNC(=O)c1cccc(S(=O)(=O)N2CCc3ccccc3C2)c1	TAAR1 antagonist 68 (no result: TMEM16A inh) | nonsel antag count 47 | TAAR1 ant conf 57 | Ga16 nonsel ag 14 | TAAR1 ag count inactive
Cc1ccc(S(=O)(=O)N2C[C@@H]3[C@H]4CC[C@H](C4)[C@@H]3[C@@H](C)[C@H]2C#N)cc1	none (no result: TMEM16A inh)
O=C1COc2ccc(S(=O)(=O)CCC(=O)N3CCN(c4ccccc4)CC3)cc2N1	none
CCN(CC(=O)Nc1ccc(C(=O)OC)cc1)C1CCCCC1	none
CSc1ncccc1C(=O)Nc1ccc2c(c1)OCCO2	none (no result: TMEM16A inh)
COCCOC(=O)c1c(C)n(C)c2ccc(OC(=O)c3ccccc3OC)cc12	TAAR1 antagonist 53 | nonsel antag count 26 | TAAR1 ant conf inactive | Ga16 nonsel ag inactive | TAAR1 ag count inactive
O=C(Nc1ccc(Nc2ccccc2)cc1)c1ccc(Br)cc1	none
O=C(NC[C@H]1CCCO1)c1cccc2c1C(=O)c1ccc(-c3ccc(F)cc3OCc3ccccc3)cc1S2(=O)=O	TAAR1 antagonist 69 (no result: TMEM16A inh) | nonsel antag count 37 | TAAR1 ant conf 51 | Ga16 nonsel ag inactive | TAAR1 ag count inactive
COc1ccc(NC(C)=O)cc1NC(C)C(=O)Nc1ccc(S(=O)(=O)N2CCCCC2)cc1 (stereo unspecified)	TAAR1 antagonist 101.2 (no result: TMEM16A inh) | nonsel antag count inactive | TAAR1 ant conf inactive | Ga16 nonsel ag inactive | TAAR1 ag count inactive
Cc1nnc(SCC(=O)N2c3ccccc3C(C)(c3ccccc3)CC2(C)C)s1 (stereo unspecified)	none
CCCOc1ccc(-c2csc3nc[nH]c(=O)c23)cc1	none
Cc1cccc(-c2oc3ccc(-c4ccc5c(c4)OCO5)cc3c2/C=C/c2ccc(N)cc2)c1	none (no result: TAAR1 agonist, TAAR1 antagonist)
CC1C(=O)N(Cc2cn(Cc3ccco3)nn2)CCS(=O)(=O)N1Cc1ccc(-c2ccccc2Cl)cc1 (stereo unspecified)	none (no result: CRFR2-BP ag, TMEM16A inh, CRFR2-BP antag, ANO1 activ)
COc1cccc(CNC(=O)N2CCN(c3ccccc3Cl)CC2)c1	TAAR1 antagonist 49 | nonsel antag count 22 | TAAR1 ant conf inactive | Ga16 nonsel ag inactive | TAAR1 ag count inactive
COCCCNC(=O)/C(C#N)=C/c1c(N2CCN(c3ccccc3)CC2)nc2c(C)cccn2c1=O	TAAR1 antagonist 50 | nonsel antag count inactive | TAAR1 ant conf inactive | Ga16 nonsel ag inactive | TAAR1 ag count inactive
COc1cc(-c2cc(C(=O)Nc3nc4ccccc4s3)c3ccccc3n2)cc(OC)c1OC	TAAR1 antagonist 57.6 | nonsel antag count 36.9 | TAAR1 ant conf inactive | Ga16 nonsel ag inactive | TAAR1 ag count inactive
C=CCn1c(=S)[nH]c2cc(C(=O)N3CCN(c4ccccc4OC)CC3)ccc2c1=O	none (no result: TMEM16A inh)
CCOC(=O)c1cc(-c2ccncc2)nc2c1c(C)nn2C	none
C=CCOC(=O)Nc1nc(CCNC(=O)OCc2ccccc2)c(C(=O)OC)s1	none (no result: CRFR2-BP ag, TMEM16A inh, CRFR2-BP antag, ANO1 activ)
CCOC(=O)C1=C[C@@H](C(C)(C)C)N(S(=O)(=O)c2ccc(C)cc2)[C@H]1c1ccc(F)cc1	none (no result: CRFR2-BP ag, TMEM16A inh, CRFR2-BP antag, ANO1 activ)
Fc1cccc(-c2c(-c3ccccc3)ncc3cc(F)ccc23)c1	TAAR1 antagonist 72 (no result: TMEM16A inh) | nonsel antag count inactive | TAAR1 ant conf inactive | Ga16 nonsel ag inactive | TAAR1 ag count inactive
Cc1cc(OCC(=O)OCC(=O)Nc2cc(S(=O)(=O)N3CCOCC3)ccc2Cl)ccc1Cl	TAAR1 antagonist 63.7 (no result: TMEM16A inh) | nonsel antag count 35.8 | TAAR1 ant conf inactive | Ga16 nonsel ag 13.7 | TAAR1 ag count inactive
Cc1ccc(C(=O)Nc2ccc3cn[nH]c3c2)cc1S(=O)(=O)N1CCOCC1	TAAR1 antagonist 61.5 | nonsel antag count 30.7 | TAAR1 ant conf inactive | Ga16 nonsel ag inactive | TAAR1 ag count inactive
CCOC(=O)c1cc(-c2ccccc2)nc2c1c(C)nn2-c1ccccn1	TAAR1 antagonist 53.2 | nonsel antag count 21.6 | TAAR1 ant conf inactive | Ga16 nonsel ag inactive | TAAR1 ag count inactive
CCCNC(=O)c1ccccc1NC(=O)c1ccc2c(c1)NC(=O)C(C)S2 (stereo unspecified)	TAAR1 antagonist 59.0 | nonsel antag count 27.4 | TAAR1 ant conf 49.3 | Ga16 nonsel ag inactive | TAAR1 ag count inactive
COc1cc(-c2cc(C(=O)Nc3ccc(C)c(S(=O)(=O)N4CCOCC4)c3)c3ccccc3n2)cc(OC)c1OC	TAAR1 antagonist 73.6 (no result: TMEM16A inh) | nonsel antag count 40.4 | TAAR1 ant conf 55.2 | Ga16 nonsel ag inactive | TAAR1 ag count inactive
O=C(NCCCc1ccccc1)c1ccccc1	none
Cc1ccc2nc(-c3ccc(-c4cccc(Cl)c4)cc3)c(NCc3ccccc3)n2c1	TAAR1 antagonist 64 | nonsel antag count 32 | TAAR1 ant conf inactive | Ga16 nonsel ag inactive | TAAR1 ag count inactive

Source: PubChem BioAssay
